20 compounds from ChEMBL document CHEMBL1156823, “Design and synthesis of novel quinone inhibitors targeted to the redox function of apurinic/apyrimidinic endonuclease 1/redox enhancing factor-1 (Ape1/ref-1)” (J Med Chem, 2010) can be followed below.

Usually GI50 stands for the concentration at which growth is held to half of that of the control. Lower therefore signals greater sensitivity of the cells. A word on the IC50: it is the concentration needed to halve the response being measured.

Calls of active or inactive are those of the source. The calls are words filed in the database; no cut-off is given here.

For test [1], the target named is T1, DNA repair nuclease/redox regulator APEX1 (Homo sapiens, UniProt P27695). The experiment in a line: Inhibition of Ape1/ref-1 endonuclease activity up to 100 uM.
T1 sequence (P27695 whole entry): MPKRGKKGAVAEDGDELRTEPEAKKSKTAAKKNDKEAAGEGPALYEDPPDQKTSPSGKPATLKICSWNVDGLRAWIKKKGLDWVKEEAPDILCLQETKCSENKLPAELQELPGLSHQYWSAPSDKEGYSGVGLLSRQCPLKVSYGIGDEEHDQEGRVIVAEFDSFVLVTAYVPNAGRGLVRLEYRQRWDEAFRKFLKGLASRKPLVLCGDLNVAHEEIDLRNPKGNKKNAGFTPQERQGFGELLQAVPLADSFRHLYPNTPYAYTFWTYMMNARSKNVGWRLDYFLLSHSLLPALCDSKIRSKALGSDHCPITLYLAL
The nature of test [2]: Growth inhibition of human Hey-C2 cells after 72 hrs by MTS assay. Type of test: functional. The settings on record: Hey-C2, 72 h. In outline: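 Hey-C2 ovarian cancer cells grown in RPMI 1640 with 10% fetal calf serum; 2–4,000 cells per well in triplicate, adhered overnight, then exposed to drug for 72 h at 37 °C. MTS reagent (0.05 mg/mL) added for 4 h at 37 °C, absorbance read at 490 nm, normalized to media-alone wells. GI50 is the average of three experiments.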
(In general: Tetrazolium assays rely on reduction of a dye to a coloured formazan, in cell work by metabolically active cells.)

In test [3] the target is T1, DNA repair nuclease/redox regulator APEX1. Kind of test: Inhibition of Ape1/ref-1 redox activity in presence of 0.02 mM DTT and human Hey-C2 cells nuclear extracts by EMSA. Type of test: cell-free. In outline:
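Purified Ape1 reduced with 1.0 mM DTT at 37 °C for 10 min, then diluted in PBS. Poly(dI-dC) added for 5 min, then HEX-labeled AP-1 consensus duplex (0.1 pmol) for 30 min at room temperature. Final DTT 0.02 mM.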
A general note: A gel shift assay detects complexes by their altered migration in electrophoresis.

For the compound `C/C(=C/C1=C(Cl)C(=O)c2ccccc2C1=O)C(=O)O`, the inhibition result in test [1] was “inactive”. In test [2], this compound gave a GI50 of 30 µM. Moreover, the 50% inhibitory concentration (IC50) in test [3] was 2000 nM.
Take `COCC/C(=C\C1=C(Cl)C(=O)c2ccccc2C1=O)C(=O)O`: the inhibition entry in test [1] was “inactive”. This compound also gave a GI50 in test [2] of 30 µM.
`C/C(=C\C1=C(Cl)C(=O)c2ccccc2C1=O)C(=O)NCCO`: the inhibition entry in test [1] was “inactive”. This compound also registered a 50% growth inhibitory concentration (GI50) in test [2] of 8 µM. Further, in test [3], the half-inhibitory concentration (IC50) stood at 1000 nM.
For `C/C(=C\C1=C(F)C(=O)c2ccccc2C1=O)C(=O)O`, in test [1], the inhibition result is “inactive”. The compound also yielded a concentration for 50% growth inhibition (GI50) in test [2] of 50 µM.
For the compound `C/C(=C\C1=C(Cl)C(=O)c2ccccc2C1=O)C(=O)O`, the inhibition entry in test [1] was “inactive”. Besides, in test [2], the GI50 is 15 µM.
For the compound `COC1=C(OC)C(=O)C(/C=C(\C)C(=O)O)=C(Cl)C1=O`, the inhibition entry in test [1] was “inactive”. The compound also displayed a concentration for 50% growth inhibition (GI50) in test [2] of 45 µM. Further, in test [3], the IC50 amounted to 3000 nM.
Regarding `COCC/C(=C\C1=C(C)C(=O)C(OC)=C(OC)C1=O)C(=O)O`, the inhibition entry in test [1] was “inactive”. The compound further registered a 50% growth inhibitory concentration (GI50) in test [2] of 200 µM.
Take `CSC1=C(/C=C(\C)C(=O)O)C(=O)c2ccccc2C1=O`: the inhibition result in test [1] is “inactive”. Also, the GI50 in test [2] was determined as 30 µM.
`CCCCCCCCC/C(=C\C1=C(C)C(=O)C(OC)=C(OC)C1=O)C(=O)NCCO`: in test [1], the inhibition entry is “inactive”. For the same compound, the 50% growth inhibitory concentration (GI50) in test [2] turned out to be 35 µM.
Take `COC1=C(OC)C(=O)C(/C=C(\C)C(=O)O)=C(C)C1=O`: in test [1], the inhibition result was “inactive”. The compound also returned a 50% growth inhibitory concentration (GI50) in test [2] of 130 µM.
`C/C(=C\C1=C(Br)C(=O)c2ccccc2C1=O)C(=O)O`: in test [2], the 50% growth inhibitory concentration (GI50) came to 13 µM.
Take `COCC/C(=C\C1=C(Br)C(=O)c2ccccc2C1=O)C(=O)O`: the inhibition result in test [1] was “inactive”. Further, the 50% growth inhibitory concentration (GI50) in test [2] stood at 25 µM. For the same compound, in test [3], the IC50 stood at 1000 nM.
In the case of `COCC/C(=C\C1=C(C)C(=O)c2ccccc2C1=O)C(=O)O`, the inhibition result in test [1] is “inactive”. In test [2], this compound displayed a GI50 of 30 µM.
For `CC1=C(/C=C(\C)C(=O)O)C(=O)c2ccccc2C1=O`, the inhibition result in test [1] was “inactive”. The concentration for 50% growth inhibition (GI50) in test [2] is 45 µM.
The matching figures for `O=C(O)CCC1=C(Br)C(=O)c2ccccc2C1=O`: “inactive” and 15 µM.
The like results for `COC1=C(OC)C(=O)C(/C=C/C(=O)O)=C(C)C1=O` were, in that order, “inactive” and 250 µM.
On to `CCCCCCCCC/C(=C\C1=C(C)C(=O)C(OC)=C(OC)C1=O)C(=O)O` [APX-3330], for which, in test [1], the inhibition entry was “inactive”. The compound further displayed a GI50 in test [2] of 35 µM.
Take `CCCC/C(=C\C1=C(C)C(=O)C(OC)=C(OC)C1=O)C(=O)O`: the inhibition entry in test [1] was “inactive”. Moreover, the 50% growth inhibitory concentration (GI50) in test [2] was determined as 85 µM.
`COC1=C(/C=C(\C)C(=O)O)C(=O)c2ccccc2C1=O`: the inhibition result in test [1] was “inactive”. This compound had a GI50 in test [2] of 40 µM. Moreover, the IC50 in test [3] was found to be 1000 nM.
In the case of `C/C(=C\C1=CC(=O)c2ccccc2C1=O)C(=O)O`, in test [1], the inhibition result is “inactive”. Besides, it took 20 µM to inhibit growth in test [2] by half (GI50). Besides, the IC50 in test [3] came to 3000 nM.
